A selection: hits, their analogues and other compounds. The true share with any hit is near 4.9%.
STAT1 inh: STAT1 signaling inhibition; NIH 3T3 STAT1-luciferase reporter, IFN-gamma, luminescence; inhibition, % at 5.5 µM; 200,000 tested, 0.35% active;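 active = inhibition above a set limit, the mean inhibition across all tested compounds plus 3 SD, cut at about 34% in these data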;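 also: 0% = IFN-gamma with DMSO and 100% = IFN-gamma with 300 µM nifuroxazide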
STAT3 act-1: activators of IL-6 induced STAT3 signaling; 190,000 tested, 0.91% active; AID 871; activation (% of control), % at 5.6 µM; U3A cells, IL-6 STAT3-luciferase reporter, luminescence; 100% = signal with IL-6 EC80 alone;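 active = activation above the screen-wide mean of compound activation plus 3 SD, cut at about 130% in these data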;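 also: 0% = background luminescence of wells with medium and substrate only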
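Material: human STAT1-deficient U3A cells with stable STAT3-luciferase reporter / Probe or stimulus: IL-6 stimulus at 33 ng/mL final / Schedule: 1 h compound pre-exposure, 6 h IL-6 stimulation, 37 °C / Technique: luminescence / Read-out basis: percent of IL-6-only median luminescence / Control set: IL-6-only high control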
STAT3 inh: inhibitors of IL-6 induced STAT3 signaling; U3A cells, IL-6 STAT3-luciferase reporter, luminescence; host cell line lacks STAT1; AID 862; inhibition, % at 5.5 µM; 190,000 tested, 0.89% active;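 active = inhibition above the mean inhibition across all screened compounds plus 3 SD, cut at about 44% in these data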;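 also: 0% = DMSO only wells and 100% = 100 µM nifuroxazide control wells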
FLuc inhib CS: Photinus pyralis luciferase inhibition counter-screen. P08659. ATPLite firefly luciferase biochemical luminescence, 10 min. inhibition, % at 10 µM. 200,000 tested, 1.5% active;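 active = inhibition above about 50% when tested at 10 µM, limit read from the data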
Target sequence (P08659 whole entry, looked up): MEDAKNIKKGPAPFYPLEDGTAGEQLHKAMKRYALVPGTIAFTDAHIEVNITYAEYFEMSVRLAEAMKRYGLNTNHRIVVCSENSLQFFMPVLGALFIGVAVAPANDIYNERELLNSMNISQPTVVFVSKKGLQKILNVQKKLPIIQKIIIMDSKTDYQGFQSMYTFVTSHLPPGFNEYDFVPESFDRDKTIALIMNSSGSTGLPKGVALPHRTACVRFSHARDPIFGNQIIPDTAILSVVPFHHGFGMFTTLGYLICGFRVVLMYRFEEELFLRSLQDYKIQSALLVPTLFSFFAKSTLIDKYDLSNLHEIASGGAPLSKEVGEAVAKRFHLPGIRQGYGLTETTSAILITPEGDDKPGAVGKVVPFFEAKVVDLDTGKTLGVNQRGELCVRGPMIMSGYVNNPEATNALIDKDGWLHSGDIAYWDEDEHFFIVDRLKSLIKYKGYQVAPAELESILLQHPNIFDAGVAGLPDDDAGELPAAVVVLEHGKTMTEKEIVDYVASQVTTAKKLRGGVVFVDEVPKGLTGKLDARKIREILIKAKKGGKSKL
STAT1 act-1: increases IFN-gamma driven STAT1 reporter signal. NIH 3T3 STAT1-luciferase reporter, luminescence; 100% = IFN-gamma alone, no compound. AID 932. activation (% of control), % at 5.5 µM. 200,000 tested, 2.6% active;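 active = activation above the screen-wide mean activation plus 3 SD, cut at about 130% in these data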;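 also: raw ratio to IFN-gamma control signal so 100% means no change and 0% no light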
FLuc act counter: affects firefly luciferase, flagging false hits in luciferase stimulation screens; P08659; ATPlite luciferase biochemical, luminescence, 10 min; 0 = ATP-free wells, 1 = DMSO control; activation factor at 10 µM; 200,000 tested, under 10 active;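 active = luciferase activation factor, scaled between plate controls, of at least 2 with compound at 10 µM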
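System: luciferase plus luciferin reagent, cell-free; medium: PBS as buffer for the ATP substrate; dosing: test compounds dosed from 2 mM stocks in 100% DMSO; timing: 10 min post-reagent at room temperature; measured by: luminescence measurement of luciferase light output; evaluation: luciferase activation, seen as luminescence increase over controls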
STAT3 act-2: confirmation of STAT3 signaling activators | potentiation (% of control), % at 5.7 µM | U3A STAT3-luciferase reporter, IL-6 potentiation, luminescence; U3A cells lack STAT1; 100 means same as IL-6 alone | AID 1267 | shares compounds with STAT3 act-1 | 1,200 tested, 64% active;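 active = percent activation of the STAT3 luciferase reporter above a set limit taken from the earlier primary screen, cut at about 130% in these data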;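 also: 0% = background signal of medium plus substrate and 100% = median of IL-6 with DMSO wells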
NFkB act STAT3ct: activates NF-kappaB, counter-screen to STAT3 activators; shares compounds with STAT3 act-1; activation (% of control), % at 5.7 µM; 1,200 tested, 11% active; AID 1309; human cells, NF-kappaB reporter activation; in the data active = activation above about 120%;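 also: reporter induced by TNF-alpha stimulation; 100% = median of stimulated DMSO wells and 0% = no signal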
STAT1 act-2: STAT1 activation in STAT3 activator counter-screen. shares compounds with STAT3 act-1. NIH 3T3 STAT1-luciferase reporter, IFN-gamma, luminescence. activation (% of control), % at 5.7 µM. 1,200 tested, 13% active. AID 1318;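 active = activation above the solvent-only control well mean plus 3 SD, set per screening run, cut at about 120% in these data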;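 also: 100% = IFN-gamma with DMSO median signal so 100% means no change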
Numbers without * were called inactive; i = inactive; . = not tested or not shown; + = active, no number.

SMILES | STAT1 inh | STAT3 act-1 | STAT3 inh | FLuc inhib CS | STAT1 act-1 | FLuc act counter | STAT3 act-2 | NFkB act STAT3ct | STAT1 act-2
CCOc1ccc(C(CC(=O)O)NC(=O)C(Sc2ccccc2)c2ccccc2)cc1 (stereo not given) | 0 | 105 | 5 | -1 | 99 | 1 | . | . | .
COC1=C(c2ccccc2)C(=O)c2ccccc2C1=O | 0 | 101 | -1 | 0 | 100 | 1 | . | . | .
CN(C)C(=O)c1c(NC(=O)c2ccco2)sc2c1CCCCC2 | -8 | 95 | 8 | 0 | 100 | 1 | . | . | .
Cc1ccc(-n2c(N)c(-c3nc4ccccc4n3C)sc2=S)cc1 | -2 | 183* | -94 | 2 | 102 | 1 | 176* | 109 | 117
COc1ccc(C2CC3(CC(C)(C)NC(=S)N3)Oc3cc(O)cc(C)c32)cc1OC (stereo not given) | -4 | + | i | -2 | 102 | 1 | 693* | 118 | 121*
COc1ccc(C(=O)O/N=C(\N)c2ccncc2)cc1OC | -10 | 110 | -15 | -2 | 109 | 1 | . | . | .
COc1ccc(S(=O)(=O)N2CCC(CN3C(=O)c4cccc5cccc(c45)C3=O)CC2)cc1 | -4 | 152* | -66 | 3 | 104 | 1 | 135* | 107 | 123*
O=C(Nc1c(Cl)cc(Cl)cc1-c1nc2ccccc2s1)c1ccc(Br)o1 | 11 | 139* | -52 | -9 | 90 | 1.1 | 115 | 101 | 71
Cc1cccc(Oc2ccc(N)cc2)c1 | -2 | 97 | 5 | -3 | 102 | 1 | . | . | .
CC1CCCC(C)N1C(=O)Cn1cc(/C=C2/C(=O)Nc3ccccc32)c2ccccc21 (stereo not given) | -4 | 158* | -70 | -10 | 102 | 1.1 | 151* | 99 | 103
O=S(=O)(Nc1cccc(-c2ccc3nncn3n2)c1)c1ccc(Cl)s1 | 2 | 101 | 2 | -4 | 97 | 1 | . | . | .
CCOC(=O)c1c(C)[nH]c(N=Nc2ccccc2)c1C | -30 | 104 | 4 | -1 | 127 | 1 | . | . | .
COc1ccc(/C=C2\COc3ccccc3C2=O)cc1OC | 7 | 97 | 4 | 11 | 93 | 0.9 | . | . | .
Cc1oc(/N=C/c2ccc(Cl)cc2)c(C#N)c1C | -9 | 146* | -50 | -5 | 109 | 1 | 136* | 104 | 113
Cc1ccc2cccnc2c1NC(=S)NC(=O)c1ccccc1 | 13 | 153* | -58 | -1 | 88 | 1 | 152* | 99 | 92
O=[N+]([O-])c1cccc(C(=Nc2ccc(Cl)cc2)NO)c1 | 5 | 148* | -47 | -7 | 95 | 1.1 | 139* | 98 | 99
COc1ccc(-c2ccc(C(=S)N3CCN(C(C)=O)CC3)o2)cc1 | -21 | 102 | 1 | 4 | 119 | 1 | . | . | .
CC(=O)Nc1ccc(Sc2ncnc3scc(-c4ccccc4)c23)cc1 | 1 | 107 | -5 | -4 | 100 | 1 | . | . | .
CC(c1ccon1)N(C)C(=O)CCc1nnc(CCCCc2ccccc2)o1 (stereo not given) | 4 | 111 | 0 | -6 | 96 | 1.1 | . | . | .
C=CCN(c1ccc(C(=O)Nc2ccc(C)c(C)c2)cc1)S(C)(=O)=O | 1 | 104 | -7 | -2 | 99 | 1 | . | . | .
O=C(Nc1ccc2c(c1)OCO2)c1ccncc1 | -6 | 106 | 0 | 1 | 106 | 1 | . | . | .
Cc1ccc(S(=O)(=O)c2c(C)nn(C(C)(C)C)c2OC(=O)c2cccs2)cc1 | -24 | 137* | -43 | -7 | 122 | 1.1 | 126 | 98 | 105
O=C(O)c1ccc(NC2=C/C(=N/S(=O)(=O)c3ccccc3)c3ccccc3C2=O)cc1 | 19 | 155* | -55 | 11 | 83 | 0.9 | 131 | 99 | 101
Cc1cccc(NC(=O)CN(C)S(=O)(=O)c2ccc(Cl)cc2)n1 | -1 | 104 | 2 | -9 | 100 | 1.1 | . | . | .
COc1ccc(S(=O)(=O)N2CCN(c3ccc4nnc(-c5ccccc5)n4n3)CC2)cc1 | -4 | 143* | -41 | -2 | 104 | 1 | 120 | 107 | 113
SMILES | STAT1 inh | STAT3 act-1 | STAT3 inh | FLuc inhib CS | STAT1 act-1 | FLuc act counter | STAT3 act-2 | NFkB act STAT3ct | STAT1 act-2
COc1ccc(N/C=C/C(=O)c2ccc(Oc3ncccn3)cc2)cc1 | -7 | 85 | 28 | 38 | 106 | 0.6 | . | . | .
O=C(c1ccc(S(=O)(=O)Nc2ccccc2)cc1)N1CCOCC1 | -11 | 105 | -3 | -7 | 110 | 1.1 | . | . | .
Cc1ccccc1C1c2[nH]c3ccccc3c2CCN1C(=O)c1ccc(=O)n(C)n1 (stereo not given) | 10 | 163* | -66 | 0 | 90 | 1 | 169* | 103 | 98
NC(=O)COC(=O)CCSc1ccc(Cl)cc1 | 0 | 97 | 12 | -1 | 100 | 1 | . | . | .
O=C(Nc1ccc2ccccc2c1)NC1CCS(=O)(=O)C1 (stereo not given) | 2 | 96 | 6 | -4 | 97 | 1 | . | . | .
Cc1cccc(NS(=O)(=O)c2ccc(C)c(C(=O)OCC(=O)Nc3cc(C)on3)c2)c1 | 8 | 140* | -43 | 4 | 93 | 1 | 140* | 106 | 101
COc1ccccc1-c1nc(SCC(=O)O)n[nH]1 | -7 | 137* | -40 | -7 | 107 | 1.1 | 125 | 107 | 102
Nc1ccc(Cc2nc3cc4ccccc4cc3[nH]2)cc1 | -13 | 136* | -39 | 5 | 112 | 1 | 143* | 113 | 130*
O=C1C(C=NC2CC2)=C(O)c2ccccc21 | -28 | 123 | -20 | 5 | 126 | 1 | . | . | .
CCOC(=O)c1[nH]c2ccccc2c1NC(=S)Nc1cccc(C)c1 | 2 | 163* | -73 | -9 | 98 | 1.1 | 155* | 100 | 87
N#CCOc1ccc2oc(-c3ccco3)cc(=O)c2c1 | -25 | 89 | 20 | 3 | 121 | 1 | . | . | .
O=C(NC(=S)Nc1ccc(N2CCOCC2)c(Cl)c1)c1cccs1 | -13 | 106 | -4 | 7 | 110 | 0.9 | . | . | .
